Source: ChEMBL document CHEMBL3244380, “Preparation and antitumor activity of 1-aryl-3,3-dimethyltriazene derivatives” (1977)

Key:
Assay type in all cases: functional
Conditions in all cases: TLX-5, ip, 72 h, route intraperitoneal
[1] = Antitumor activity against mouse TLX5 cells allografted in CBA/LAC mouse assessed as increase in life span at 12.5 mg/kg, ip from day 3 to 7 from tumor inoculation relative to control
Outline: (§1)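 TLX5 lymphoma cells implanted subcutaneously in the inguinal region of female CBA/LAC mice. Drug given as a freshly made solution in acetone–arachis oil 10/90 (v:v), intraperitoneally once daily from day 3 to 7 after tumour inoculation. Five animals per dose level, ten controls. Read-out was %ILS over controls, with analysis of variance used for significance.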

[2] = Antitumor activity against mouse TLX5 cells allografted in CBA/LAC mouse assessed as increase in life span at 25 mg/kg, ip from day 3 to 7 from tumor inoculation relative to control; outline: as §1
[3] = Antitumor activity against mouse TLX5 cells allografted in CBA/LAC mouse assessed as increase in life span at 50 mg/kg, ip from day 3 to 7 from tumor inoculation relative to control; outline: as §1
[4] = Antitumor activity against mouse TLX5 cells allografted in CBA/LAC mouse assessed as increase in life span at 100 mg/kg, ip from day 3 to 7 from tumor inoculation relative to control; outline: as §1
[5] = Antitumor activity against mouse TLX5 cells allografted in CBA/LAC mouse assessed as increase in life span at 200 mg/kg, ip from day 3 to 7 from tumor inoculation relative to control; outline: as §1
[6] = Antitumor activity against mouse TLX5 cells allografted in CBA/LAC mouse assessed as increase in life span at 400 mg/kg, ip from day 3 to 7 from tumor inoculation relative to control; outline: as §1
[7] = Antitumor activity against mouse TLX5 cells allografted in CBA/LAC mouse assessed as increase in life span at 2.5 mg/kg, ip from day 3 to 7 from tumor inoculation relative to control; outline: as §1
[8] = Antitumor activity against mouse TLX5 cells allografted in CBA/LAC mouse assessed as increase in life span at 5 mg/kg, ip from day 3 to 7 from tumor inoculation relative to control; outline: as §1
[9] = Antitumor activity against mouse TLX5 cells allografted in CBA/LAC mouse assessed as increase in life span at 10 mg/kg, ip from day 3 to 7 from tumor inoculation relative to control; outline: as §1
[10] = Antitumor activity against mouse TLX5 cells allografted in CBA/LAC mouse assessed as increase in life span at 20 mg/kg, ip from day 3 to 7 from tumor inoculation relative to control; outline: as §1
[11] = Antitumor activity against mouse TLX5 cells allografted in CBA/LAC mouse assessed as increase in life span at 40 mg/kg, ip from day 3 to 7 from tumor inoculation relative to control; outline: as §1
[12] = Antitumor activity against mouse TLX5 cells allografted in CBA/LAC mouse assessed as increase in life span at 80 mg/kg, ip from day 3 to 7 from tumor inoculation relative to control; outline: as §1
[13] = Antitumor activity against mouse TLX5 cells allografted in CBA/LAC mouse assessed as increase in life span at 160 mg/kg, ip from day 3 to 7 from tumor inoculation relative to control; outline: as §1
[14] = Antitumor activity against mouse TLX5 cells allografted in CBA/LAC mouse assessed as increase in life span at 6.25 mg/kg, ip from day 3 to 7 from tumor inoculation relative to control; outline: as §1
[15] = Antitumor activity against mouse TLX5 cells allografted in CBA/LAC mouse assessed as increase in life span at 800 mg/kg, ip from day 3 to 7 from tumor inoculation relative to control; outline: as §1
[16] = Antitumor activity against mouse TLX5 cells allografted in CBA/LAC mouse assessed as increase in life span at 3.12 mg/kg, ip from day 3 to 7 from tumor inoculation relative to control; outline: as §1

Compound	ILS at 12.5 mg/kg [1] [%]	ILS at 25 mg/kg [2] [%]	ILS at 50 mg/kg [3] [%]	ILS at 100 mg/kg [4] [%]	ILS at 200 mg/kg [5] [%]	ILS at 400 mg/kg [6] [%]	ILS at 2.5 mg/kg [7] [%]	ILS at 5 mg/kg [8] [%]	ILS at 10 mg/kg [9] [%]	ILS at 20 mg/kg [10] [%]	ILS at 40 mg/kg [11] [%]	ILS at 80 mg/kg [12] [%]	ILS at 160 mg/kg [13] [%]	ILS at 6.25 mg/kg [14] [%]	ILS at 800 mg/kg [15] [%]	ILS at 3.12 mg/kg [16] [%]
CCOc1ccc(/C=N/NC(=O)c2ccc(/N=N/N(C)C)cc2)cc1	0	13	29	50	65	63	–	–	–	–	–	–	–	–	–	–
CCCN(CCC)NC(=O)c1ccc(/N=N/N(C)C)cc1	–	–	–	–	–	–	-3.7	-3.7	0	20	-32	–	–	–	–	–
CN(C)/N=N/c1ccc(C(=O)N/N=C/c2ccc(I)cc2)cc1	11	15	40	54	-38	–	–	–	–	–	–	–	–	–	–	–
CN(C)/N=N/c1ccc(C(=O)NN)cc1	–	–	–	–	–	–	–	–	59	55	57	44	-46	–	–	–
CN(C)/N=N/c1ccc(C(=O)N/N=C/c2ccc([N+](=O)[O-])cc2)cc1	-1	-1	8.7	16	26	20	–	–	–	–	–	–	–	–	–	–
CN(C)/N=N/c1ccc(C(N)=O)cc1	14	55	51	47	3.9	-61	–	–	–	–	–	–	–	–	–	–
CCNC(=S)NNC(=O)c1ccc(/N=N/N(C)C)cc1	-1	16	18	55	-31	–	–	–	–	–	–	–	–	–	–	–
CN(C)/N=N/c1ccc(C(=O)N/N=C/c2ccc(Cl)cc2)cc1	4.6	14	40	44	51	-23	–	–	–	–	–	–	–	–	–	–
CN(C)/N=N/c1ccc(C(=O)N/N=C/c2ccccc2[N+](=O)[O-])cc1	44	40	49	51	57	59	–	–	–	–	–	–	–	–	–	–
COc1ccc(/C=N/NC(=O)c2ccc(/N=N/N(C)C)cc2)c(OC)c1	1.9	19	48	52	35	-33	–	–	–	–	–	–	–	–	–	–
CN(C)/N=N/c1ccc(C(=O)N/N=C/c2ccc(Br)cc2)cc1	7.6	21	52	52	60	-35	–	–	–	–	–	–	–	–	–	–
CN(C)/N=N/c1ccc(S(=O)(=O)Nn2cnnc2)cc1	0.9	4.6	0.9	4.6	16	14	–	–	–	–	–	–	–	–	–	–
CCO/C=N/NC(=O)c1ccc(/N=N/N(C)C)cc1	13	30	43	-27	–	–	–	–	–	–	–	–	–	–	–	–
CN(C)/N=N/c1ccc(C(=O)Nn2cnnc2)cc1	-1	32	47	49	28	-14	–	–	–	–	–	–	–	–	–	–
CCCNC(=O)NNC(=O)c1ccc(/N=N/N(C)C)cc1	-1	10	61	44	49	-44	–	–	–	–	–	–	–	–	–	–
CN(C)/N=N/c1ccc(S(=O)(=O)N(C)C)cc1	0	7.5	9.4	34	-36	–	–	–	–	–	–	–	–	–	–	–
CN(C)/N=N/c1ccc(C(=O)N=[N+]=[N-])cc1	4.6	21	46	51	-72	–	–	–	–	–	–	–	–	-1	–	–
CN(C)/N=N/c1ccc(C(=O)NNC(O)c2ccc([N+](=O)[O-])cc2)cc1 (stereo not drawn)	–	6.5	12	74	83	71	–	–	–	–	–	–	–	–	44	–
CN(C)/N=N/c1ccc(S(=O)(=O)N(CCCl)CCCl)cc1	-1	0	2.9	-3.7	–	–	–	–	–	–	–	–	–	-3.7	–	-3.7
CN(C)/N=N/c1ccc(C(=O)N/N=C/c2ccccc2)cc1	26	24	49	36	1.8	-26	–	–	–	–	–	–	–	–	–	–
